Consider 20 compounds from ChEMBL document CHEMBL1145899, “Estrogenic potential of 2-alkyl-4-(thio)chromenone 6-O-sulfamates: potent inhibitors of human steroid sulfatase” (J Med Chem, 2003).

For assay [1], the target named is Estrogen receptor beta (Homo sapiens) (UniProt Q92731).
The target in assay [2] is T1, Estrogen receptor (Homo sapiens) (UniProt P03372).
T1 sequence (whole entry): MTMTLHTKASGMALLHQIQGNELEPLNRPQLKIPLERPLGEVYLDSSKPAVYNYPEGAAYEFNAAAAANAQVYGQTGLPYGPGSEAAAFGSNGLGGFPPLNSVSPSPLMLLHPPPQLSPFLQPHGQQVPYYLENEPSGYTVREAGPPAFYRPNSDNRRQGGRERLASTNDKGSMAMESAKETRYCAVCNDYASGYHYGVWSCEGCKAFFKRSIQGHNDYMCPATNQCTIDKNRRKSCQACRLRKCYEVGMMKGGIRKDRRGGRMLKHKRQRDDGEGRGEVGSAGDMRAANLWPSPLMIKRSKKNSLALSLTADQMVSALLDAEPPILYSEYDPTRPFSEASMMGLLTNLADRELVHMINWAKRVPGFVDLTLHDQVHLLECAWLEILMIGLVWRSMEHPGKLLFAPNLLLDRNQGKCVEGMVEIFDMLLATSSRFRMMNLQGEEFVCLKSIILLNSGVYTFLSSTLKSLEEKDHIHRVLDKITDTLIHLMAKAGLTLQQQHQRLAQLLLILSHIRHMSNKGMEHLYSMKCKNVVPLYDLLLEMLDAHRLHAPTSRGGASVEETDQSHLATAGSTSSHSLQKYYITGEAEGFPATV

Assay [3] deals with MCF7. The assay is described as follows: Stimulation of MCF-7 cell proliferation at 100 nM. Type of assay: functional, Homo sapiens. An outline of the steps:
(§1)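 MCF-7 cells hormone-depleted 10 days, then seeded at 20 000 cells/cm² in phenol red-free RPMI with 2.5% charcoal-stripped FCS and held 5 days. Compound (ethanol/DMSO, ≤0.1% solvent) added day 5, refreshed day 8; sulforhodamine counts days 5 and 10; triplicate wells. % stimulation = (growth vs solvent controls ×100) − 100.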

Assay [4] deals with MCF7. The assay is described as follows: Stimulation of MCF-7 cell proliferation at 1000 nM. Type of assay: functional, Homo sapiens. The method in brief:
as §1

Assay [5] deals with MCF7. Put plainly: Stimulation of MCF-7 cell proliferation at 10 nM. The format is functional, Homo sapiens. An outline of the steps: as §1
Assay [6] has as its target T1, Estrogen receptor (Homo sapiens). The assay is described as follows: Affinity of sulfamate compound for human estrogen receptor alpha. An outline of the steps: (§2)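 Fluorescence polarization competition with purified human ER; ER-α final 13 nM or ER-β final 10 nM, fluorescein-estradiol tracer 1 nM final. Compounds from DMSO or ethanol stocks, 0.5% (v/v) final solvent; room temperature 2–2.5 h; triplicate wells. Four-parameter logistic fit; ED50 = concentration giving polarization midway between +tracer/+ER and +tracer/−ER controls. Tested up to solubility limit.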

Assay [7] deals with Estrogen receptor beta (Homo sapiens) (UniProt Q92731). The assay is described as follows: Affinity of sulfamate compound for human estrogen receptor beta. An outline of the steps: as §2
The next assay concerns the target T2, Steryl-sulfatase (Homo sapiens, UniProt P08842).
T2 sequence (P08842 whole entry): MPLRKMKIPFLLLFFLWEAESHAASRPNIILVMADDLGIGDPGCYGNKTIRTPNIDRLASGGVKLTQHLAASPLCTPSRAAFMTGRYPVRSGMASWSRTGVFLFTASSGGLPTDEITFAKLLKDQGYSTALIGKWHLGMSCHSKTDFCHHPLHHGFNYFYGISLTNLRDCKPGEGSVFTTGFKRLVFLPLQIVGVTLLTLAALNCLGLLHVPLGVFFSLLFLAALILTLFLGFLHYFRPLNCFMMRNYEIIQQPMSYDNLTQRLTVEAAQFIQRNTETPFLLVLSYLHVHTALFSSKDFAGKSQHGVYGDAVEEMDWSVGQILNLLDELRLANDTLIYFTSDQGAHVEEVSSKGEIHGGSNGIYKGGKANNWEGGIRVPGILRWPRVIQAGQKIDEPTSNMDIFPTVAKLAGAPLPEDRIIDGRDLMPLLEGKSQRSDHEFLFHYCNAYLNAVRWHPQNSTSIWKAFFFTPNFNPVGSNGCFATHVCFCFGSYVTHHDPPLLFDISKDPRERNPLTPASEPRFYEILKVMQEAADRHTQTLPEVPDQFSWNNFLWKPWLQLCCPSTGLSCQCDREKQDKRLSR
Put plainly: Inhibition of steroid sulfatase. The method in brief:
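Purified recombinant human STS; fluorimetric assay with 4-methylumbelliferone sulfate as substrate. IC50 by nonlinear regression; mean of triplicate determinations.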

Estrogen receptor beta (Homo sapiens), sequence (Q92731 whole entry): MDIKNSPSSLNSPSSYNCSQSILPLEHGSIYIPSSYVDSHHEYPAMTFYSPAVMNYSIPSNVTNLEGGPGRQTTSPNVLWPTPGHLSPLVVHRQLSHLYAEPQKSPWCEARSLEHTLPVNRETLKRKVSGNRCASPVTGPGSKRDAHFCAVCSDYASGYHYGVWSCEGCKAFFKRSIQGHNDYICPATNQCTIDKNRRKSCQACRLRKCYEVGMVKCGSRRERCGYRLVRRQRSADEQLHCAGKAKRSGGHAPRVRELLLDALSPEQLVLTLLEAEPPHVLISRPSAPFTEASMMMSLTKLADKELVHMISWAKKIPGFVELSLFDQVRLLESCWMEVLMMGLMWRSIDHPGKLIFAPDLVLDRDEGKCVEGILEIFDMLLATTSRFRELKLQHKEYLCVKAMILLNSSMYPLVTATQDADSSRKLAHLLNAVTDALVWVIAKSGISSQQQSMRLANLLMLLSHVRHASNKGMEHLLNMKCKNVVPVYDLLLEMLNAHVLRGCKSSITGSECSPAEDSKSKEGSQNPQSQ

With `CCCCCCCCC(C)(C)c1cc(=O)c2cc(O)ccc2o1`, the ED50 in assay [1] and in assay [2] was greater than 100 µM throughout.
In the case of `CC(C)(C)c1cc(=O)c2cc(O)ccc2o1`, the ED50 in assay [1] worked out at 69 µM; in assay [2], 64 µM.
On the same counts, the results for `O=c1cc(C23CC4CC(CC(C4)C2)C3)oc2ccc(O)cc12` are 1.4 µM and 1.5 µM.
In the same order, the values of `CC1(C)C(c2cc(=O)c3cc(O)ccc3o2)C1(C)C` are 2.6 µM and 0.9 µM.
In the same order, the values of `O=c1cc(C2CCCCCCCCCCC2)oc2ccc(O)cc12` are 1.5 µM and 0.8 µM.
In the case of `CC(C)(C)c1cc(=O)c2cc(OS(N)(=O)=O)ccc2o1`, the Stimulation in the assay on MCF7 [3] stood at 45%; in the assay with MCF7 [4], 100%; with MCF7 [5] it was 12%. The ED50 in assay [1] and in assay [2] was greater than 100 µM in each case.
As for `CCCCCCCCCc1cc(=O)c2cc(OS(N)(=O)=O)ccc2o1`, the Stimulation with MCF7 [3], in the assay on MCF7 [4] and in the assay on MCF7 [5] was 0% each time. The ED50 in assay [1] was greater than 100 µM; in assay [2], greater than 50 µM.
For the compound `C[C@]12CC[C@@H]3c4ccc(OS(N)(=O)=O)cc4CCC3[C@@H]1CCC2=O` (single isomer, unassigned) [EMATE], the ED50 in assay [6] came out at 2.6 µM; in assay [7], 3.7 µM. Further, the figures for the Stimulation in the assay with MCF7 [3], in the assay on MCF7 [4] and with MCF7 [5] were 112%, 123% and 97%, respectively.
In the same order, the values of `NS(=O)(=O)Oc1ccc2oc(CCc3ccccc3)cc(=O)c2c1` are greater than 100 µM, greater than 100 µM, 33%, 45% and 16%.
For the compound `C[C@]12CC[C@@H]3c4ccc(O)cc4CC[C@H]3[C@@H]1CC[C@@H]2O` [ESTRADIOL], the ED50 in assay [1] came to 0.011 µM. In the assay with MCF7 [5], this compound returned a Stimulation of 400%.
With `CCCCCCCCCc1cc(=O)c2cc(O)ccc2o1`, the ED50 in assay [1] and in assay [2] was greater than 100 µM in each case.
Regarding `O=C1CC(C23CC4CC(CC(C4)C2)C3)Oc2ccc(O)cc21` (stereo unspecified), the figures for the ED50 in assay [1] and in assay [2] were 0.035 µM and 0.1 µM, respectively.
For the compound `NS(=O)(=O)Oc1ccc2oc(C3CCCCCCCCCCC3)cc(=O)c2c1`, the Stimulation was found to be 72% with MCF7 [3], 118% in the assay on MCF7 [4] and 48% in the assay on MCF7 [5]. Also, the figures for the ED50 in assay [1] and in assay [2] were greater than 30 µM and greater than 10 µM, respectively.
In the same order, the values of `NS(=O)(=O)Oc1ccc2sc(C34CC5CC(CC(C5)C3)C4)cc(=O)c2c1` are 99%, 120%, 78%, 18 µM and 4.8 µM.
On to `NS(=O)(=O)Oc1ccc2oc(C34CC5CC(CC(C5)C3)C4)cc(=O)c2c1`, for which the Stimulation came out at 88% in the assay on MCF7 [3], 116% in the assay on MCF7 [4] and 71% in the assay on MCF7 [5]. Further, the ED50 in assay [1] and in assay [2] was greater than 30 µM throughout. At Steryl-sulfatase, the concentration for half-maximal inhibition (IC50) (usually the concentration at which inhibition is half-maximal) was 0.0056 µM.
For the compound `CCCCCC12CCC(CC1)C(c1cc(=O)c3cc(O)ccc3o1)C2` (stereo unspecified), the ED50 in assay [1] and in assay [2] was greater than 100 µM each time.
Consider `CCCCCCCCC(C)(C)c1cc(=O)c2cc(OS(N)(=O)=O)ccc2o1`, for which the Stimulation with MCF7 [3], with MCF7 [4] and with MCF7 [5] was 0% in each case. Besides, the ED50 in assay [1] was greater than 100 µM; in assay [2], greater than 30 µM.
Consider `O=c1cc(C23CC4CC(CC(C4)C2)C3)sc2ccc(O)cc12`, for which the ED50 was 0.48 µM in assay [1] and 0.21 µM in assay [2].
On to `CC1(C)C(c2cc(=O)c3cc(OS(N)(=O)=O)ccc3o2)C1(C)C`, for which the Stimulation in the assay on MCF7 [3] was found to be 85%; in the assay with MCF7 [4], 120%; with MCF7 [5] it was 52%. The ED50 in assay [1] came to 47 µM; in assay [2], 30 µM.
`NS(=O)(=O)Oc1ccc2c(c1)C(=O)CC(C13CC4CC(CC(C4)C1)C3)O2` (stereo unspecified): the Stimulation worked out at 90% in the assay on MCF7 [3], 130% with MCF7 [4] and 79% in the assay on MCF7 [5]. Moreover, the figures for the ED50 in assay [1] and in assay [2] were 14 µM and 13 µM, respectively.
